High-throughput results deposited in PubChem BioAssay by several laboratories.
This is a sample that favours compounds with a hit; in the whole collection about 1.5% have one here.
CSN inh = inhibitors of human CSN-mediated cullin deneddylation; Q92905; Purified CSN, SCF-Nedd8-OG deneddylation, fluorescence polarization; inhibition, % at 12.5 µM; 0.38% of 360,000 active;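 active = pattern-corrected inhibition above about 35%, with an unprinted fluorescence ratio check between 0.5 and 1.5, limit read from the data, passing the limit was not always enough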;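 also: 0% = enzyme with substrate and 100% = substrate without enzyme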
Target sequence (Q92905 whole entry, looked up, one chain of several): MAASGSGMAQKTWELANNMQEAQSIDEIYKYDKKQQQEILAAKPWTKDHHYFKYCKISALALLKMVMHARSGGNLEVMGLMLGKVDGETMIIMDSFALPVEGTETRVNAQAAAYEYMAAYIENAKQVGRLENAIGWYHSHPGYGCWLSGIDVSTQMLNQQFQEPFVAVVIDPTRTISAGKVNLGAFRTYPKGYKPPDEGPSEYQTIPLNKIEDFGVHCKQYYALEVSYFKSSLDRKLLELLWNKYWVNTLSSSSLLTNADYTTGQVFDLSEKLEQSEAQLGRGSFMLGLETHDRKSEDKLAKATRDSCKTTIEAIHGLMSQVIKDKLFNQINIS
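Assay system: purified human Csn5 enzyme expressed in HEK293T cells; Input: 0.24 nM Csn5 enzyme, final concentration; Reagent: 10 nM SCFSkp2-Nedd8OG; Compound dosing: 12.5 µM single point; Times: reaction 90 min, room temperature; Technique: fluorescence polarization readout.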
TPT1 inhibitor = blocks Candida albicans tRNA 2'-phosphotransferase; inhibition, % at 5 µM; 0.81% of 300,000 active; AID 1962; recombinant caTPT1, FP RNA substrate dephosphorylation;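 active = inhibition above the mean of all tested compounds plus 3 SD, set per screening campaign, cut at about 24% in these data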;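 also: plate controls were DMSO alone for no effect and ferristatin control at 100 nM for full effect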
HNF4A DNA FP = change in binding of human HNF4 alpha to DNA; P41235; HNF4a-FITC DNA binding, fluorescence polarization, 1 h; 0.3% of 360,000 active; activity change, % at 10 µM; in the data active = activity change above about 30%, passing the limit was not always enough
Rpn11 block = Rpn11 (human) deubiquitinase inhibition; O00487; human 26S proteasome, Ub4-pepOG fluorescence polarization; 20S core pre-blocked with epoxomicin; calls only at 20 µM; 0.59% of 360,000 active; AID 588493;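 active = inhibition at 20 µM, scaled to each plate's controls, above about 33%, limit read from the data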
Target sequence (O00487 whole entry, looked up): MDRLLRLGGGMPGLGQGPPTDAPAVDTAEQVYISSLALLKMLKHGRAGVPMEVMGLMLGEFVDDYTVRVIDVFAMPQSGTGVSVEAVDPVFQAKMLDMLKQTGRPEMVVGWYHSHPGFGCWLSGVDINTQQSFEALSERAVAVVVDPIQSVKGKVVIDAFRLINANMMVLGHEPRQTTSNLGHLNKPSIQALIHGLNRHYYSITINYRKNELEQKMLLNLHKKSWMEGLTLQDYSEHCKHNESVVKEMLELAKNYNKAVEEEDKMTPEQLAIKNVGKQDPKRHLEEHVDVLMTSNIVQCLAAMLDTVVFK
TPT1 inh confirm = TPT1 (C. albicans) inhibition, confirmation; recombinant caTPT1, fluorescence polarization, RNase T1 coupled; shares compounds with TPT1 inhibitor; inhibition, % at 5 µM; 74% of 2,400 active;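 active = inhibition above the primary screen limit, the mean inhibition of all tested compounds plus 3 SD, cut at about 25% in these data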
RNase T1 inh = counter-screen for TPT1 inhibitors: inhibitors of Aspergillus oryzae RNase T1; RNase T1 cleavage, fluorescence polarization, 1536-well; inhibition, % at 5 µM; 83% of 2,400 active; AID 2153; shares compounds with TPT1 inhibitor;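 active = inhibition above the solvent-only control well mean plus 3 SD, limit set per screening run, cut at about 23% in these data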;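 also: plate controls were DMSO wells with enzyme for no effect and wells without RNase T1 for full effect; inhibitors block cleavage so intact labeled substrate keeps polarization high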
An asterisk follows results filed as active.

How did N#C/C(=C/c1ccc(N2CCOCC2)o1)c1nc2ccccc2[nH]1 do in these assays?
CSN inh: -13; TPT1 inhibitor: 180*; HNF4A DNA FP: 152; TPT1 inh confirm: 164*; RNase T1 inh: 152*

Results for Cc1cc(NC(=O)c2ccc(Cl)cc2)c(C)cc1O ?
CSN inh: 4; TPT1 inhibitor: -10; HNF4A DNA FP: 1; Rpn11 block: inactive

How did CSC1=NSC2=NC(=O)/C(=C/c3coc4ccccc4c3=O)C(=N)N12 do in these assays?
CSN inh: -96; TPT1 inhibitor: 52*; HNF4A DNA FP: 42; Rpn11 block: inactive; TPT1 inh confirm: 60*; RNase T1 inh: 62*

What do the screens show for `CCN(CC)c1ccc(/C=C(/C#N)c2nc3ccc(C)cc3[nH]2)c(OC(C)C)c1`?
CSN inh: -72; TPT1 inhibitor: 139*; HNF4A DNA FP: -42; TPT1 inh confirm: 130*; RNase T1 inh: 124*

How did O=c1oc2ccc(Cl)cc2nc1/C=C(\O)c1cccs1 do in these assays?
CSN inh: 8; TPT1 inhibitor: -1; HNF4A DNA FP: 54*; Rpn11 block: inactive

What do the screens show for `COc1ccccc1Cc1c(C2CCCCC2)nc2ccc(Cl)cn12`?
CSN inh: 60*; HNF4A DNA FP: 17; Rpn11 block: inactive

What do the screens show for `Cc1oc(C)c2c(=O)ccc3c(c12)OC(N)=C(C#N)C3c1ccccc1Cl` (centres undefined)?
CSN inh: 31; TPT1 inhibitor: 29*; HNF4A DNA FP: 8; TPT1 inh confirm: 48*; RNase T1 inh: 56*

How did CCN(C[C@H]1N[C@@](C)(C(=O)OC)[C@H]2C(=O)N(C)C(=O)[C@@H]12)S(=O)(=O)c1ccc(OC)cc1 do in these assays?
CSN inh: 0; HNF4A DNA FP: 0; Rpn11 block: inactive

What do the screens show for `COc1ccc([C@H]2CC(=O)C=C(c3cccc(Cl)c3)C2)cc1`?
CSN inh: 3; HNF4A DNA FP: 5; Rpn11 block: inactive

What do the screens show for `O=c1/c(=C\c2cc([N+](=O)[O-])cc([N+](=O)[O-])c2O)sc2nc3ccccc3n12`?
CSN inh: 14; TPT1 inhibitor: 91*; HNF4A DNA FP: 40*; TPT1 inh confirm: 91*; RNase T1 inh: 93*

What do the screens show for `CCN(CC)CCCNC(=O)c1nn(-c2cccc(OC)c2)c(=O)c2ccccc12`?
CSN inh: -1; TPT1 inhibitor: -5; HNF4A DNA FP: -1; Rpn11 block: inactive

How did O=C(Nc1ccc(Cl)c(S(=O)(=O)N2CCCC2)c1)c1nn(CCO)c(=O)c2ccccc12 do in these assays?
CSN inh: 4; HNF4A DNA FP: 2; Rpn11 block: inactive

Results for CC(=O)Nc1ccc(N=Cc2c(O)ccc3ccccc23)cc1 ?
CSN inh: 42; TPT1 inhibitor: 46*; HNF4A DNA FP: 77*; TPT1 inh confirm: 46*; RNase T1 inh: 79*

Results for C1=C(c2cc3ccccc3cn2)CCCC1 ?
CSN inh: -5; HNF4A DNA FP: 0; Rpn11 block: inactive

How did COC(=O)c1ccccc1NC(=O)Cn1c(CCC(=O)O)ccc1-c1cccs1 do in these assays?
CSN inh: 2; TPT1 inhibitor: 32*; HNF4A DNA FP: -1; Rpn11 block: inactive; TPT1 inh confirm: 21; RNase T1 inh: 32*

Results for COc1cc(N)c(Cl)cc1C(=O)OCC(=O)Nc1ccc(N2CCOCC2)cc1 ?
CSN inh: -1; HNF4A DNA FP: -1; Rpn11 block: inactive

Results for O=C(NNc1ccccc1)Nc1cc(Cl)ccc1Cl ?
CSN inh: -1; HNF4A DNA FP: 1; Rpn11 block: inactive

What do the screens show for `COC(=O)c1ccc(Nc2cc(C)nc3ccc(C)cc23)cc1`?
CSN inh: 2; TPT1 inhibitor: -2; HNF4A DNA FP: 0; Rpn11 block: inactive

How did CCc1ncn(CCc2ccccc2OC)c1C(C)C do in these assays?
CSN inh: 0; HNF4A DNA FP: 4

How did COc1ccccc1NC(=O)CCC(=O)Nc1ccccc1OC do in these assays?
CSN inh: -3; TPT1 inhibitor: -2; HNF4A DNA FP: 3; Rpn11 block: inactive

How did Cc1cc(NC(=O)/C(C#N)=C/c2ccc(-c3ccc(SC(F)F)cc3)o2)n(-c2ccccc2)n1 do in these assays?
CSN inh: 64*; TPT1 inhibitor: 57*; HNF4A DNA FP: 151; TPT1 inh confirm: 57*; RNase T1 inh: 66*

Results for COc1ccc(SCCN2CC[C@@H](C(C)(C)C)CCC2=O)cc1 ?
CSN inh: 1; HNF4A DNA FP: 0; Rpn11 block: inactive

Results for CN(c1ccccc1)S(=O)(=O)c1cccc(NC(=O)CN2CCCc3ccccc32)c1 ?
CSN inh: 5; TPT1 inhibitor: 37*; HNF4A DNA FP: 10; Rpn11 block: inactive; TPT1 inh confirm: 25*; RNase T1 inh: 37*

How did Cc1cc(=O)[nH]c(SCC(=O)c2ccccc2)c1C#N do in these assays?
CSN inh: 4; TPT1 inhibitor: 51*; HNF4A DNA FP: 6; Rpn11 block: inactive; TPT1 inh confirm: 31*; RNase T1 inh: 45*

What do the screens show for `COc1cc(/C=C(\C#N)C(=O)Nc2ccccn2)ccc1O`?
CSN inh: 12; TPT1 inhibitor: 34*; HNF4A DNA FP: 10; Rpn11 block: inactive; TPT1 inh confirm: 57*; RNase T1 inh: 63*

What do the screens show for `COCCN(CC(=O)Nc1cccc(C)c1C)C(=O)c1ccc(S(=O)(=O)N2CCOCC2)cc1`?
CSN inh: -4; HNF4A DNA FP: 3; Rpn11 block: inactive

Results for O=C(Nc1ccncc1)c1sc2ccccc2c1Cl ?
CSN inh: -9; TPT1 inhibitor: -3; HNF4A DNA FP: 4; Rpn11 block: inactive

How did Cc1sc2nc(CN3CCOCC3)nc(NS(=O)(=O)c3ccccc3)c2c1C do in these assays?
CSN inh: 5; TPT1 inhibitor: 6; HNF4A DNA FP: -3; Rpn11 block: inactive

What do the screens show for `COc1ccc(CCn2c(=N)c(C(=O)NC3CCCC3)cc3c(=O)n4ccccc4nc32)cc1`?
CSN inh: -4; TPT1 inhibitor: 2; HNF4A DNA FP: 3; Rpn11 block: inactive

How did Cc1ccc(-c2cc(C(=O)O)c3sc(N4CCCCC4)nc3n2)cc1 do in these assays?
CSN inh: -7; TPT1 inhibitor: 27*; HNF4A DNA FP: 1; Rpn11 block: inactive; TPT1 inh confirm: 5; RNase T1 inh: 10
